Experimental data: ChEMBL document CHEMBL4002602, “Design, Synthesis of Novel, Potent, Selective, Orally Bioavailable Adenosine A2A Receptor Antagonists and Their Biological Evaluation” (J Med Chem, 2017)
Blank lines part the entries; values can stand above or below the compound they belong to. Active and inactive are the calls of the source. The calls are words filed in the database; no cut-off is given here.

What was measured:
[1] = AUC (0 to t) in Wistar rat plasma at 10 mg/kg administered through oral gavage by LC/MS/MS analysis; assay type: ADME, organism-based
[2] = AUC (0 to t) in Wistar rat brain at 10 mg/kg administered through oral gavage by LC/MS/MS analysis; assay type: ADME, organism-based
Summary of the method: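 Male Wistar rats (230 ± 15 g), fasted overnight, given an oral suspension (1% Tween 80, 0.5% NaCMC; 1 mg/mL, 10 mL/kg). Blood and brain were collected discretely at 0.5, 2, 4 and 8 h. Brain was washed in PBS pH 7.4, weighed and homogenized, then acetonitrile-precipitated with internal standard. LC/MS/MS against standards in blank brain homogenate; n=4.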

Rattus norvegicus [3] = experiment: Neuroprotective activity in po dosed 6-OHDA-lesioned Wistar rat model of parkinson disease assessed as increase in L-DOPA induced contralateral rotations pretreated for 30 mins followed by benserazide addition and subsequent L-DOPA stimulation for 30 mins measured at 60 mins post dose; assay type: functional, organism-based
Summary of the method: (§1)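 Male Wistar rats (295–305 g) anesthetized with ketamine/xylazine and given desipramine 10 mg/kg i.p. 30 min before 6-OHDA lesioning. At two weeks, rats were screened with apomorphine 0.05 mg/kg i.p. and kept only if they made ≥100 rotations in 1 h. Compound (30 or 100 mg/kg p.o., in 1% Tween 80/0.5% MC) was given 30 min before benserazide. L-DOPA 4 mg/kg i.p. followed 30 min later. Contralateral rotations counted over 2 h; one-way ANOVA with Dunnett's test.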

Rattus norvegicus [4] = experiment: Neuroprotective activity in 6-OHDA-lesioned Wistar rat model of parkinson disease assessed as increase in L-DOPA induced contralateral rotations at 100 mg/kg, po pretreated for 30 mins followed by benserazide addition and subsequent L-DOPA stimulation for 30 mins measured up to 2 hrs; assay type: functional, organism-based; summary of the method: as §1
[5] = Ratio of AUC (0 to t) in Wistar rat brain to AUC (0 to t) in Wistar rat plasma at 10 mg/kg administered through oral gavage by LC/MS/MS analysis; assay type: ADME, organism-based; settings: brain and plasma, read-out: Ratio AUC
Summary of the method: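 Male Wistar rats (230 ± 15 g), fasted overnight, water ad libitum; single oral dose of 10 mg/kg as suspension in 1% Tween 80/0.5% NaCMC, n=4. Blood and brain collected by discrete sampling at 0.5, 2, 4 and 8 h post dose. Brain washed in PBS and homogenised, plasma and homogenate precipitated with acetonitrile plus internal standard, LC/MS/MS; AUC0-t from non-compartmental analysis.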

[6] = Metabolic stability in rat hepatocytes at 1 uM after 3 to 30 mins by LC-MS/MS analysis; assay type: ADME, cell-based, Hepatocyte
[7] = target: Voltage-gated inwardly rectifying potassium channel KCNH2 (Homo sapiens, UniProt Q12809); experiment: Inhibition of [3H]-astemizole binding to human ERG at 10 uM after 2 hrs by liquid scintillation counting method relative to control; settings: 2 h, 10 µM
Chain of Voltage-gated inwardly rectifying potassium channel KCNH2 (Q12809 whole entry): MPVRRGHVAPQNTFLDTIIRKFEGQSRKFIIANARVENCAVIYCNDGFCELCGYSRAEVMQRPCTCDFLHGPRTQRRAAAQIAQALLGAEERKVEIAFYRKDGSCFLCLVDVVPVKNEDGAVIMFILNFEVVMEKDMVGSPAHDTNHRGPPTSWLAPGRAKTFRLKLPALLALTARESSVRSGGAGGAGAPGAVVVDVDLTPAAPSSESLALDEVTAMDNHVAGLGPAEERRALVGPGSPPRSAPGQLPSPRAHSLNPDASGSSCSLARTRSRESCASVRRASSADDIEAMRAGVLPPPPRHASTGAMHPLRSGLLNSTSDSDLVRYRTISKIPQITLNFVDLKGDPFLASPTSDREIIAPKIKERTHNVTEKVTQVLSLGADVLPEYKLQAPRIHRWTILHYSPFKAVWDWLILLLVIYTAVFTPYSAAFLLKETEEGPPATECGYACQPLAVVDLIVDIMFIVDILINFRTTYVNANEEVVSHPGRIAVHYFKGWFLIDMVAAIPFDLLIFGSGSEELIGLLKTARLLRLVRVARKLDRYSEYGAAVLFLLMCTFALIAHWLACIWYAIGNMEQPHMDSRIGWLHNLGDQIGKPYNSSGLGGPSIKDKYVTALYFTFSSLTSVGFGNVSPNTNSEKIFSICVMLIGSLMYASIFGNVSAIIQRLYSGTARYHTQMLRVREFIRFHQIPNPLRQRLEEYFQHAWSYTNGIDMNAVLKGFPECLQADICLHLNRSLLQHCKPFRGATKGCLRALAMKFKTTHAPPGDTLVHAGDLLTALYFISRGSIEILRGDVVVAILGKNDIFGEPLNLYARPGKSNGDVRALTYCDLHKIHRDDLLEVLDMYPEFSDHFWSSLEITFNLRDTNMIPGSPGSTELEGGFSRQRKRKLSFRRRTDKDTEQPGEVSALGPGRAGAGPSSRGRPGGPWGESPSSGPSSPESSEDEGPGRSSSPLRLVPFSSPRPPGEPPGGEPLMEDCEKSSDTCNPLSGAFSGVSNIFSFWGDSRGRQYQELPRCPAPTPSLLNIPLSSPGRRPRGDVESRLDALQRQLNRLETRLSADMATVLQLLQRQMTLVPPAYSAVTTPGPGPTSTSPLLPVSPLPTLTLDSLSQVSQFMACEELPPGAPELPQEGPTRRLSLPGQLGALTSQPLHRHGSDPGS

AUC(0-t) [1]: 4.7 µM·h
AUC(0-t) [2]: 1.1 µM·h
Kp [5]: 0.25
SMILES: CCN(CC)C1CCC(C)(C(=O)Nc2nc3c(OC)ccc(N4CCOCC4)c3s2)CC1 (configuration not stated)
Activity (Rattus norvegicus [3]): Dose-dependent effect
Activity (Rattus norvegicus [4]): Active

Stability [6]: Stable
SMILES: COc1cnc(N2CCOCC2)c2sc(NC(=O)C(C)(C)Oc3ccc(F)cc3)nc12

SMILES: COc1ccc(N2CCOCC2)c2sc(NC(=O)C3(C)CCC(C)(O)CC3)nc12 (configuration not stated)
inhibition (INH) [7]: Not Active
